# In the library only some 3.9% were active in any assay of this set; here they are far more common.
# TAAR1 ag = human TAAR1 agonism. CHO RD-HGA16 TAAR1, Fluo-8 calcium fluorescence; vehicle wells 0%, saturating PEA agonist 100%. Q96RJ0. AID 624467. 360,000 compounds, 0.99% hits. activation, % at 3 µM;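 active means activation above the mean activation of all test compounds in the run plus 3 SD, cut at about 38% in these data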
# Target sequence (Q96RJ0 whole entry, looked up): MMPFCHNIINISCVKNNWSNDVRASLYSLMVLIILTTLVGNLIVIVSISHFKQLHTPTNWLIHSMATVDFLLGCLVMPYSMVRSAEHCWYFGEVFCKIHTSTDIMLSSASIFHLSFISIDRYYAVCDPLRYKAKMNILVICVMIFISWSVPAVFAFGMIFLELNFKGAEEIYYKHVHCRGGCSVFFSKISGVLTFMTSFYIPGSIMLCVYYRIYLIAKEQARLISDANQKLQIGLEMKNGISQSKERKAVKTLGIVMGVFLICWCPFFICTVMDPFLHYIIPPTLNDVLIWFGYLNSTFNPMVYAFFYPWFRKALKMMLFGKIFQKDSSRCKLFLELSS
#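 Test system: RD-HGA16 (CHO) cells co-expressing Gα16 and hTAAR1 / Benchmarks: DMSO vehicle as 0%, PEA at EC100 as 100% / Repeats: no replicates (n 1) / Measure: % activation from peak over basal fluorescence ratio, DMSO-to-PEA scaled / Timing: 17-24 h plating, Fluo-8 75 min 37 °C, 30 min RT / Technique: kinetic Fluo-8 calcium fluorescence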
# m5-HT2A agonist = mouse HTR2A agonism via beta-arrestin recruitment | AID 624169 | 360,000 compounds, 0.66% hits | P35363 | CHO-K1 mHTR2A beta-arrestin complementation, luminescence; percent of 30 µM serotonin response | activation, % at 7.6 µM;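 active means activation above a run cutoff, the mean activation of all tested compounds plus 3 SD, cut at about 14% in these data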;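 further: 0% = plate median of compound wells and 100% = 30 µM serotonin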
# TAAR1 antagonist = human TAAR1 antagonism; Q96RJ0; CHO RD-HGA16 TAAR1, Fluo-8 calcium fluorescence, antagonist; inhibition, % at 3 µM; 360,000 compounds, 1.5% hits;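 active means inhibition above a per-plate cutoff, the mean inhibition of test compounds on that plate plus 3 SD, cut at about 49% in these data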;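 further: 0% = DMSO plus EC80 beta-PEA response and 100% = DMSO alone without agonist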
#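 test system = CHO RD-HGA16 cells bearing hTAAR1 | replication = singlicate | controls = DMSO-only wells and EC80 β-PEA-stimulated wells | reagent = EC80 β-phenethylamine stimulus | read-out basis = percent inhibition of PEA-evoked calcium signal, max/basal emission ratio | schedule = seeding 17-24 h prior, 75-min 37 °C, 30-min RT dye loading | signal = kinetic Fluo-8 calcium fluorescence measurement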
# M1 antag = human CHRM1 antagonism; AID 588852; CHO-K1 hM1, Fluo-8 calcium fluorescence, ACh EC80 antagonist; inhibition, % at 3 µM; P11229; 360,000 compounds, 1.3% hits;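 active means percent inhibition above its own plate's cutoff, namely the mean of that plate's compound wells plus 3 SD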;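 further: peak over basal fluorescence ratio during 140 s after agonist addition; 0% = ACh EC80 plus DMSO and 100% = DMSO alone without agonist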
# CHRM1 PAM = potentiates human M1 receptor response to acetylcholine. CHO-K1 hM1, Fluo-8 calcium fluorescence, ACh EC20; 0% = ACh EC20, 100% = maximal ACh. activation, % at 3 µM. 360,000 compounds, 0.088% hits. P11229; in the data active means activation above about 19%, passing the limit was not always enough
# M1 ag = activates human CHRM1 receptor; 360,000 compounds, 0.33% hits; P11229; CHO-K1 hM1, Fluo-8 calcium fluorescence, agonist mode; 0% DMSO, 100% acetylcholine EC100; activation, % at 3 µM;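 active means activation above the run's mean compound activation plus 3 SD, cut at about 16% in these data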;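 further: peak over basal fluorescence ratio within a 140 s kinetic read after compound addition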
# TAAR1 ag conf = confirmation of human TAAR1 agonists; shares compounds with TAAR1 ag; CHO RD-HGA16 TAAR1, Fluo-8 calcium fluorescence; scaled: DMSO 0%, maximal phenethylamine 100%; activation, % at 3 µM; 2,400 compounds, 82% hits; AID 651783;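 active means activation above a cutoff set at the run's mean compound activation plus 3 SD, cut at about 39% in these data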
# Ga16 nonsel ag = counter-screen for TAAR1 agonists: nonselective agonists in parental cells; AID 651787; activation, % at 3 µM; CHO-Ga16 parental, Fluo-8 calcium fluorescence; normalized to maximal ATP response, DMSO zero; shares compounds with TAAR1 ag; 2,400 compounds, 50% hits;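 active means activation above the run cutoff, the mean activation over all tested wells plus 3 SD, cut at about 12% in these data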;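 further: 0% = DMSO wells and 100% = maximal ATP response on the peak over basal ratio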
# TAAR1 desensitize = TAAR1 response desensitization, agonist counter-screen | shares compounds with TAAR1 ag | CHO RD-HGA16 hTAAR1, Fluo-8 calcium, beta-PEA response inhibition | inhibition, % at 3 µM | 2,400 compounds, 46% hits | AID 651951;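 active means inhibition above the run cutoff, the mean inhibition of all test compounds plus 3 SD, cut at about 49% in these data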;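 further: beta-PEA stimulus applied at its EC80; loss of beta-PEA calcium signal after compound pretreatment read as receptor desensitization; 0% = DMSO with beta-PEA at EC80 and 100% = DMSO alone without agonist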
# Ga16 antag count = nonselective Ga16 antagonism, counter-screen; shares compounds with TAAR1 ag; CHO-Ga16 ATP-induced calcium, Fluo-8 fluorescence; inhibition, % at 3 µM; 2,400 compounds, 39% hits; AID 651952;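 active means inhibition above the plate's mean compound inhibition plus 3 SD, computed per plate, cut at about 22% in these data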;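 further: 0% = EC80 ATP with DMSO and 100% = DMSO wells without ATP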
# Numbers without * were called inactive; . = no result shown.
SMILES,TAAR1 ag,m5-HT2A agonist,TAAR1 antagonist,M1 antag,CHRM1 PAM,M1 ag,TAAR1 ag conf,Ga16 nonsel ag,TAAR1 desensitize,Ga16 antag count
COc1ccc(OCC(=O)Nc2ccc(NC(=O)c3cccs3)c(OC)c2)cc1,3,1,-10,0,1,-4,.,.,.,.
COc1ccc(C(=O)CCN2CCCC(C)C2)cc1 (configuration not stated),79*,-1,16,-4,8,-8,76*,1,18,2
O=c1c(O)c(-c2cccs2)oc2ccc(Cl)cc12,292*,-10,110*,62*,-35,144*,152*,152*,89*,85*
O=C(C[C@H]1C/C=C\CCC(=O)O[C@@H](c2ccccc2)CNC1=O)NCCO,17,0,-6,-2,13,2,.,.,.,.
O=c1c2ccccc2sn1-c1ccc(F)cc1,57*,1,22,2,0,5,30,31*,17,15
COc1ccc(-n2cc(-c3ccccc3)c3c(NCCCN4CCOCC4)ncnc32)cc1,7,-6,19,11,-6,-6,.,.,.,.
COc1ccc(CC(=O)Nc2ccc(NC(=O)c3ccccc3F)cc2)cc1,109*,1,99*,1,4,27*,60*,35*,42,16
N#Cc1ccc(OCCCN2CCC(C(O)(c3ccccc3)c3ccccc3)CC2)cc1,40*,.,25,.,.,.,54*,18*,27,17
O=C(NCCc1ccccc1Cl)[C@@H]1CCCN1C(=O)[C@@H](NC(=O)N1CCOCC1)c1ccccc1,42*,.,3,.,.,.,60*,4,32,7
O=C(O)/C=C\c1cccc(-n2nnnc2SCc2ccccc2F)c1,3,0,-10,-7,3,-5,.,.,.,.
COc1cccc(CNC(=O)Cn2c(=O)c3cccn3c3ccccc32)c1,1,4,-19,-1,5,-1,.,.,.,.
OC(COC(c1ccc(F)cc1)c1ccc(F)cc1)CN1CCCC(C(F)(F)F)C1 (configuration not stated),70*,-6,38,-12,4,-2,79*,3,58*,14
c1ccc(Nc2nc(NCc3ccco3)c3ccccc3n2)cc1,56*,-7,41,30,-17,-4,84*,8,85*,29*
COc1cccc(-c2c(C(=O)N/N=C(\C)c3ccc(Cl)s3)nnn2-c2nonc2N)c1,89*,-10,59*,-4,13,22*,82*,52*,64*,39*
O=C(CCc1nnc(COc2ccccc2)o1)NC1(c2ccccc2)CC1,1,3,-8,-8,5,-1,.,.,.,.
CCN(CC)c1ccc(/C=C(/C#N)c2nc3ccccc3[nH]2)c(OC(C)C)c1,92*,3,99*,64*,-41,55*,25,30*,65*,64*
N#C/C(=C\c1ccc(N2CCOCC2)o1)c1nc2ccccc2[nH]1,92*,0,27,-3,-1,16,76*,101*,58*,52*
CC(C)c1ccc(NC(=O)Nc2nc(C(N)C3CCCCC3)cs2)cc1 (configuration not stated),55*,1,6,-5,5,6,42*,29*,33,46*
CC(C)NC(=S)NC(=O)c1ccc(-c2ccccc2)cc1,49*,-3,-4,12,-11,-5,26,11,14,16
COCCCNC(=O)C[C@H]1C[C@@]2(C(=O)OC)C(=C[C@H](COCc3ccccc3)O[C@@H]2C)N(Cc2ccc3c(c2)OCO3)C1=O,0,.,-19,.,.,.,.,.,.,.
O=C(COc1ccc(Cl)cc1Br)Nc1cccc(S(=O)(=O)N2CCCC2)c1,3,-2,14,4,0,-5,.,.,.,.
CCOC(=O)c1c(NC(=O)COC(=O)CNC(=O)c2ccc(Cl)cc2Cl)sc(C(=O)N(C)C)c1C,1,5,-32,-6,8,-8,.,.,.,.
CCCn1c(C(C)Nc2nc(-c3ccc(Cl)c([N+](=O)[O-])c3)cs2)nc2cc(Cl)c(N3CCCCC3)cc21 (configuration not stated),.,5,.,-6,2,-1,.,.,.,.
CC(C)c1ccc(NC(=O)c2ccccc2NC(=O)C2CCCCC2C(=O)O)cc1 (configuration not stated),0,-3,-4,-5,2,-4,.,.,.,.
C/C(=N\NC(=O)Cc1c(Cl)cccc1Cl)c1cccnc1,0,-5,-9,3,1,-2,.,.,.,.
SMILES,TAAR1 ag,m5-HT2A agonist,TAAR1 antagonist,M1 antag,CHRM1 PAM,M1 ag,TAAR1 ag conf,Ga16 nonsel ag,TAAR1 desensitize,Ga16 antag count
CCOc1ccc(C(C(=O)NCC2CCCO2)N(C(=O)c2snc(C(N)=O)c2N)c2ccccc2F)cc1 (configuration not stated),24,0,47,18,-6,5,.,.,.,.
Cc1cc(N/N=C/c2cccc(F)c2)nc(NCc2ccccc2)n1,60*,-9,28,11,-3,-5,55*,5,45,15
COc1ccc(CCNc2nc(-c3ccc(F)cc3)c(CC(=O)O)s2)cc1OC,-3,-4,8,1,-1,0,.,.,.,.
Cc1ccc(N=Nc2ccc(O)c3ncccc23)cc1,63*,-3,82*,-7,9,-4,5,4,48,51*
CCc1cc2ccccc2nc1SCC(=O)Nc1cc(C)on1,48*,1,44,-9,5,-3,18,3,17,10
BrC(=C\c1ccccc1)/C=N/Nc1ccc2nncn2n1,67*,-7,8,4,2,2,44*,37*,23,13
O=C(N[C@@H](Cc1cccnc1)C(=O)N1CCC[C@H]1C(=O)NCCc1ccccc1Cl)C1CC1,46*,.,26,.,.,.,70*,0,58*,6
